The values below come from ChEMBL document CHEMBL1157935, “Potent and selective fluoroketone inhibitors of group VIA calcium-independent phospholipase A2” (J Med Chem, 2010).

Experiment [1] concerns the target T1, 85/88 kDa calcium-independent phospholipase A2 (Homo sapiens) (UniProt O60733).
T1 sequence (whole entry): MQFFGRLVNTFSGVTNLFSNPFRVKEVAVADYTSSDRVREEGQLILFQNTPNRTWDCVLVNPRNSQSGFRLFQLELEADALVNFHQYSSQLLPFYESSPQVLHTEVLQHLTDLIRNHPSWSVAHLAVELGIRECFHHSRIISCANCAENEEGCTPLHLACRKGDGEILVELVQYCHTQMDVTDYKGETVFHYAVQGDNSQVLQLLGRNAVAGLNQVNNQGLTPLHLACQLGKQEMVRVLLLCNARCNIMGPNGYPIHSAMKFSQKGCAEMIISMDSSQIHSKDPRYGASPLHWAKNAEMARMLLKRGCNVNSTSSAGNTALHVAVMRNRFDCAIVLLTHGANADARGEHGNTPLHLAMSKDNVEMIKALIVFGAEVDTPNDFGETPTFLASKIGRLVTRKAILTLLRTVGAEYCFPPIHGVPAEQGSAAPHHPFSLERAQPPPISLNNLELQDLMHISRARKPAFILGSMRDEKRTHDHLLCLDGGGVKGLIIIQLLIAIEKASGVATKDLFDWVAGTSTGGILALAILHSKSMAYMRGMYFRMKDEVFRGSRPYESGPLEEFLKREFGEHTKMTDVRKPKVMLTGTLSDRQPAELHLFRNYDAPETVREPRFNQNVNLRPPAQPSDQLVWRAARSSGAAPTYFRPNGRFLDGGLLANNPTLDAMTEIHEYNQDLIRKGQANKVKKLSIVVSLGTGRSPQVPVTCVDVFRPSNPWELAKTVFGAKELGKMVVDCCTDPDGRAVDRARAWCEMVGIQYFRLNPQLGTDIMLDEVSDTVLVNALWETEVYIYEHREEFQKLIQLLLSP
In words: Inhibition of human recombinant group 6A iPLA2 expressed in Sf9 insect cells at 0.091 mol fraction after 30 mins by Dole assay. The method in brief:
(§1)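 Screen at 0.091 mole fraction (mean, SE, n = 3). XI(50), the inhibitor mole fraction giving 50% inhibition, fitted sigmoidally from typically 7 levels between 0.00091 and 0.091.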

Experiment [2] concerns the target T2, Cytosolic phospholipase A2 (Homo sapiens) (UniProt P47712).
T2 sequence (whole entry): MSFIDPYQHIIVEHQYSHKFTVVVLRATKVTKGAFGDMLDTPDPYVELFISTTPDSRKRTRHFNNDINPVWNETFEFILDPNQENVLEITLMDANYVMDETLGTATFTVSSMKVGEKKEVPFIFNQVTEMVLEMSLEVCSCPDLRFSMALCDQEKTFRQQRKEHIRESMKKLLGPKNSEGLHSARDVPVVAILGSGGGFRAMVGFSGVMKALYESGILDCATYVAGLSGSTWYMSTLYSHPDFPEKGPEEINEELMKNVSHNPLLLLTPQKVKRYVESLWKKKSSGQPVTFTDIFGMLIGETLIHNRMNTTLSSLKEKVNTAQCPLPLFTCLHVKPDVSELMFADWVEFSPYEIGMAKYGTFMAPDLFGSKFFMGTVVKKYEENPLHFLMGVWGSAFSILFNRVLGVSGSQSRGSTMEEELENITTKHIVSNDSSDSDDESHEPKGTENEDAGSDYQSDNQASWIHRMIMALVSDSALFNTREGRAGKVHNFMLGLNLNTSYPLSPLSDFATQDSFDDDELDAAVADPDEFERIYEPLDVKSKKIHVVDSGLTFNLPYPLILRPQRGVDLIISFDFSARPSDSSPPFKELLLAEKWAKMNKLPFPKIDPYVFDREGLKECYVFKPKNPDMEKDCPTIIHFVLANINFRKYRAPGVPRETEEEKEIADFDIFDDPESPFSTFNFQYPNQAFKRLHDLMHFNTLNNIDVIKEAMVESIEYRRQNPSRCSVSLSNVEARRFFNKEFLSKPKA
Nature of the experiment: Inhibition of human group […] cPLA2 at 0.091 mol fraction after 30 mins by Dole assay. The method in brief: (§2)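 Screened at 0.091 mole fraction (mean, SE, n = 3). XI(50) from % inhibition vs inhibitor mole fraction, typically 7 levels 0.00091–0.091, fitted by symmetrical sigmoidal non-linear regression.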

Experiment [3] concerns the target T1, 85/88 kDa calcium-independent phospholipase A2 (Homo sapiens). Nature of the experiment: Inhibition of human recombinant group 6A iPLA2 expressed in Sf9 insect cells after 30 mins by Dole assay. The method in brief:
as §1

The target of experiment [4] is T3, Phospholipase A2 group V (Homo sapiens) (UniProt P39877).
T3 sequence (whole entry): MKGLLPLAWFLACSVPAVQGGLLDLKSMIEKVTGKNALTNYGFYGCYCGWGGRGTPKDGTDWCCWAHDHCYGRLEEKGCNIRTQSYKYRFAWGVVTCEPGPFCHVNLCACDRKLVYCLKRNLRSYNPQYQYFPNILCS
In words: Inhibition of human group 5 sPLA2 at 0.091 mol fraction after 30 mins. The method in brief: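 Inhibitor screened at 0.091 mole fraction of the micelle interface. Average percent inhibition reported (standard error, n = 3); 25% or less inhibition taken as none.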

Experiment [5] deals with T2, Cytosolic phospholipase A2 (Homo sapiens). Nature of the experiment: Inhibition of human group […] cPLA2 after 30 mins by Dole assay. The method in brief:
as §2

The species entered for experiment [6] is Homo sapiens. In words: Selectivity ratio for inhibition of human recombinant group 6A iPLA2 over inhibition of human group […] cPLA2. The method in brief:
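Ratio derived from XI(50) values for the two enzymes, using the modified Dole assay with 14C-labelled PAPC in Triton X-100 mixed micelles. GVIA iPLA2: 400 μM Triton X-100, 98.3 μM PAPC, 1.7 μM 14C-PAPC, 100 mM HEPES pH 7.5, 2 mM ATP, 4 mM DTT. GIVA cPLA2: 400 μM Triton X-100, 97 μM PAPC, 1.8 μM 14C-PAPC, 3 μM PIP2, 100 mM HEPES pH 7.5, 90 μM CaCl2, 2 mM DTT, 0.1 mg/ml BSA. XI(50) comes from a sigmoidal fit of % inhibition versus log mole fraction (typically 7 points, 0.00091–0.091).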

The species named for experiment [7] is Homo sapiens. In words: Selectivity ratio for inhibition of human recombinant group 6A iPLA2 over inhibition of human group 5 sPLA2.

As for `O=C(C(F)CCCc1ccccc1)C(F)(F)F` (stereo unspecified), the inhibition came out at 97.6% in experiment [1] and 52.1% in experiment [2]. Also, the XI50 (mole fraction) in experiment [3] turned out to be 0.0025.

Consider `O=C(/C=C/c1ccccc1)C(F)(F)C(F)(F)F`, for which the results for the inhibition in experiment [1] and in experiment [4] were 96.4% and 76.9%, respectively. Further, in experiment [3], the XI50 (mole fraction) was determined as 0.0066.

`CCCCCCCCc1ccc(OCCCC(=O)C(F)(F)F)cc1`: the inhibition in experiment [1] was determined as 99.4%; in experiment [2], 91.5%; in experiment [4] it was 61.4%. The XI50 (mole fraction) in experiment [3] stood at 0.0029; in experiment [5], 0.022.

On to `O=Cc1ccc(CCCCC(=O)C(F)(F)C(F)(F)F)o1`, for which the inhibition in experiment [1] was found to be 84.4%; in experiment [4] it was 41.9%. For the same molecule, the XI50 (mole fraction) in experiment [3] turned out to be 0.0262.

For `O=C(CCCCc1ccccc1)C(F)(F)C(F)(F)C(F)(F)F`, the results for the inhibition in experiment [1], in experiment [2] and in experiment [4] were 99.4%, 32.6% and 61.8%, respectively. For the same molecule, the XI50 (mole fraction) in experiment [3] came to 0.0022.

On to `O=C(/C=C/C=C/c1ccccc1)C(F)(F)C(F)(F)F`, for which the inhibition in experiment [1] was found to be 96%; in experiment [2] it was 59%. The XI50 (mole fraction) in experiment [3] amounted to 0.0313.

On to `O=C(C(F)CCCc1ccccc1)C(F)(F)C(F)(F)C(F)(F)F` (stereo unspecified), for which the inhibition in experiment [1] was 100%; in experiment [2], 79.9%; in experiment [4], 36.1%. Also, the Ratio in experiment [6] was 76; in experiment [7], above 180. Moreover, the XI50 (mole fraction) in experiment [3] stood at 0.0005.

Turning to `CCCCCCOc1ccc(CCCCC(=O)C(F)(F)C(F)(F)C(F)(F)F)cc1`, the inhibition in experiment [1] came out at 95.8%; in experiment [2] it was 43.7%; in experiment [4] it was 76.9%. Besides, in experiment [3], the XI50 (mole fraction) turned out to be 0.0136.

As for `CCCCCCCC/C=C\CCCCCCCC(=O)C(F)(F)C(F)(F)F`, the inhibition in experiment [1] is 95.5%; in experiment [2] it was 41.4%; in experiment [4], 67%. Also, the XI50 (mole fraction) in experiment [3] was 0.0192.

As for `O=C(CCCCc1ccc2ccccc2c1)C(F)(F)C(F)(F)F`, the inhibition turned out to be 99.8% in experiment [1], 77.1% in experiment [2] and 58.4% in experiment [4]. Besides, in experiment [3], the XI50 (mole fraction) turned out to be 0.0006.

As for `O=C(CCCCCc1ccccc1)C(F)(F)C(F)(F)C(F)(F)F`, the inhibition in experiment [1] is 98.4%. Besides, in experiment [3], the XI50 (mole fraction) was 0.003.

On to `O=C(C(F)CCCCc1ccccc1)C(F)(F)F` (stereo unspecified), for which the inhibition was 98.8% in experiment [1] and 66% in experiment [2]. Besides, the XI50 (mole fraction) in experiment [3] came out at 0.0013.

For `O=C(CCCCc1ccc2ccccc2c1)C(F)(F)F`, the inhibition came to 99.9% in experiment [1], 80.8% in experiment [2] and 36.8% in experiment [4]. Also, the Ratio was 195 in experiment [6] and above 455 in experiment [7]. Moreover, in experiment [3], the XI50 (mole fraction) came out at 0.0002.

`CCCCCCOc1ccc(CCCCC(=O)C(F)(F)C(F)(F)F)cc1`: the inhibition worked out at 98.3% in experiment [1], 76.1% in experiment [2] and 71.7% in experiment [4]. Also, in experiment [3], the XI50 (mole fraction) stood at 0.0084.

With `O=C(CCCOc1ccccc1)C(F)(F)C(F)(F)F`, the inhibition in experiment [1] was 99.1%. The XI50 (mole fraction) in experiment [3] was determined as 0.0036.

`O=C(CCCCc1ccccc1)C(F)(F)C(F)(F)F`: the XI50 (mole fraction) in experiment [3] stood at 0.0014.

As for `CCCCCCCC/C=C\CCCCCCCC(=O)C(F)(F)C(F)(F)C(F)(F)F`, the inhibition in experiment [1] stood at 80.6%; in experiment [2], 57%; in experiment [4], 33.9%. In experiment [3], the XI50 (mole fraction) stood at 0.0574.

Regarding `O=C(CCCCc1ccc2ccccc2c1)C(F)(F)C(F)(F)C(F)(F)F`, the inhibition in experiment [1] came to 99.7%; in experiment [2], 55.8%; in experiment [4] it was 46.3%. The XI50 (mole fraction) in experiment [3] is 0.001.

For the molecule `CCCCCCCCc1ccc(OCCCC(=O)C(F)(F)C(F)(F)F)cc1`, the inhibition in experiment [1] is 99.4%; in experiment [2] it was 88.8%; in experiment [4] it was 63%. Further, the XI50 (mole fraction) in experiment [3] was found to be 0.0024.

As to `O=C(C(F)CCCc1ccccc1)C(F)(F)C(F)(F)F` (stereo unspecified), the inhibition in experiment [1] stood at 100%; in experiment [2] it was 68.4%; in experiment [4], 39.1%. In experiment [3], the XI50 (mole fraction) is 0.0005.

Consider `OC(CCCCc1ccccc1)C(F)(F)C(F)(F)F` (stereo unspecified), for which the inhibition in experiment [1] amounted to 94.3%; in experiment [2], 44.8%; in experiment [4] it was 67.3%. The XI50 (mole fraction) in experiment [3] came to 0.039.

As to `OC(CCCCc1ccccc1)C(F)(F)C(F)(F)C(F)(F)F` (stereo unspecified), the inhibition in experiment [1] turned out to be 97%; in experiment [2], 82%; in experiment [4], 65.8%. Moreover, in experiment [3], the XI50 (mole fraction) was found to be 0.0258.
